Measurements as given in ChEMBL document CHEMBL3797041, “Discovery of potent, reversible MetAP2 inhibitors via fragment based drug discovery and structure based drug design-Part 2” (Bioorg Med Chem Lett, 2016).
Each block holds one compound with its values, some of them ahead of it.

What was measured:
Cytochrome P450 1A2 = molecular target: T1, Cytochrome P450 1A2 (Homo sapiens, UniProt P05177); test: Inhibition of human CYP1A2 expressed in Escherichia coli DH5alpha; assay type: ADME
T1 sequence (P05177 whole entry): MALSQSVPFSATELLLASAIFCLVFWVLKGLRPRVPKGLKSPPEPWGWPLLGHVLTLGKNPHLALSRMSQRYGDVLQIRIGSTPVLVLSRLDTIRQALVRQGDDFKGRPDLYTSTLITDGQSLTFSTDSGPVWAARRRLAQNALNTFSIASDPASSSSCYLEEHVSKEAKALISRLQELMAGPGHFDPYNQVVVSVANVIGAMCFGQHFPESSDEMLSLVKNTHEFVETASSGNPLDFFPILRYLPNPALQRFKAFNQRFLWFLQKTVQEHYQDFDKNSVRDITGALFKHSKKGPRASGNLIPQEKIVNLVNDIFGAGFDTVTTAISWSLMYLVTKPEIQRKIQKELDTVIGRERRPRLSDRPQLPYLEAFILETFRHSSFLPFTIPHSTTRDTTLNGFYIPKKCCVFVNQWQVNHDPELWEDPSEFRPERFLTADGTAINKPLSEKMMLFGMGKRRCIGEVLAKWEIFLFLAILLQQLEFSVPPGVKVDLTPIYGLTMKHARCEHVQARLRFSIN

[1] = AUC in Sprague-Dawley rat at 2.9 mg/kg, po; assay type: ADME, organism-based; conditions: in vivo
[2] = Half life in Sprague-Dawley rat at 2.9 mg/kg, po; assay type: ADME, organism-based; conditions: in vivo
[3] = Clearance in Sprague-Dawley rat at 2.9 mg/kg, po; assay type: ADME, organism-based; conditions: in vivo
Rattus norvegicus = test: Volume of distribution in Sprague-Dawley rat at 2.9 mg/kg, po; assay type: ADME, organism-based; conditions: in vivo
[4] = Oral bioavailability in Sprague-Dawley rat at 2.9 mg/kg; assay type: ADME, organism-based; conditions: in vivo
Mus musculus [5] = test: Antiobesity in diet-induced obese mouse model assessed as decrease in body weight at 30 mg/kg, po qd for 7 days relative to control; assay type: functional; conditions: 168 h
Method in brief: (§1)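 DIO mice were dosed by oral gavage once daily for 7 days, with a vehicle-dosed cohort as the comparator. Body weight was read relative to the vehicle group, and food intake and activity levels were monitored in dosed and vehicle cohorts. In some studies, animals were first acclimated to gavage for a few weeks, until their weights stopped changing, before dosing began.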

Mus musculus [6] = test: Toxicity in diet-induced obese mouse model assessed as effect on food intake at 30 mg/kg, po qd for 7 days; assay type: organism-based; conditions: in vivo, 168 h; method in brief: as §1
Mus musculus [7] = test: Toxicity in diet-induced obese mouse model assessed as effect on activity levels at 30 mg/kg, po qd for 7 days; assay type: organism-based; conditions: in vivo, 168 h; method in brief: as §1

Compound: Cc1nc2[nH]cnc2cc1-n1c2ccc(F)cc2c2[nH]ncc21
- IC50 (Cytochrome P450 1A2): 3.16 µM
- AUC [1]: 2240 ng·h/mL
- half-life [2]: 6 h
- CL/F [3]: 17.2 mL/min/kg
- Vd (Rattus norvegicus): 1.597 L/kg
- bioavailability [4]: 70%
- inhibition in vivo at 30 mg/kg (Mus musculus [5]): 4%
- Activity (Mus musculus [6]): Non-toxic
- Activity (Mus musculus [7]): Non-toxic

Compound: Cc1nc2c(cc1-n1c3ccc(F)cc3c3[nH]ncc31)ncn2C
- IC50 (Cytochrome P450 1A2): 20 µM

Compound: Nc1ncc(-n2c3ccc(F)cc3c3[nH]ncc32)cc1Cl
- IC50 (Cytochrome P450 1A2): 0.158 µM

Compound: Cc1c(-n2c3ccc(F)cc3c3[nH]ncc32)cnc2[nH]cnc12
- IC50 (Cytochrome P450 1A2): > 50.1 µM

Compound: Cc1cc(C(=O)NCCO)ccc1-n1c2ccc(F)cc2c2[nH]ncc21
- IC50 (Cytochrome P450 1A2): 7.94 µM

Compound: O=C(NCCO)c1ccc(-n2c3ccc(F)cc3c3[nH]ncc32)cc1
- IC50 (Cytochrome P450 1A2): 7.94 µM

These reach a lower IC50 (Cytochrome P450 1A2). Values come first.

- IC50 (Cytochrome P450 1A2): 0.0631 µM
Compound: Clc1ccc2c3[nH]ncc3n(-c3cccnc3)c2c1

- IC50 (Cytochrome P450 1A2): 0.126 µM
Compound: Fc1ccc2c(c1)c1[nH]ncc1n2-c1cccnc1

- IC50 (Cytochrome P450 1A2): 0.0501 µM
Compound: Fc1cc2c3[nH]ncc3n(-c3cccnc3)c2cc1F
